According to ChEMBL document CHEMBL1129783, “Synthesis and modeling studies with monocyclic analogues of mycophenolic acid” (J Med Chem, 1996):
pIC50: −log10 of the molar value.

Columns and labels:
L1210 [1] = assay: Inhibitory activity of compound against L1210 leukemia cells in tissue culture; assay type: functional, cell-based; conditions: Mus musculus
How it was run: (§1)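 L1210 leukemia cells in tissue culture were exposed for 48 h to compounds dissolved in DMSO, at up to 100 μM (highest concentration tested). Read-out was growth inhibition, reported as IC50 or as percent inhibition at 100 μM.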

HT-29 [2] = assay: Inhibitory activity of compound against HT-29 human colon adenocarcinoma cell line; […]; assay type: functional, cell-based
HT-29 [3] = assay: Inhibitory activity of compound against HT-29 human colon adenocarcinoma cell line; assay type: functional, cell-based
A549 = assay: Inhibitory activity of compound against human A549 lung carcinoma cell line.; assay type: functional, cell-based
MCF7 = assay: Inhibitory activity of compound against human MCF-7 breast adenocarcinoma cell line.; assay type: functional, cell-based
A121 = assay: Inhibitory activity of compound against human A121 ovarian cell line.; assay type: functional, cell-based
L1210 [4] = assay: Inhibitory activity of compound against L1210 leukemia cells in tissue culture at 100 uM; assay type: functional; conditions: Mus musculus; how it was run: as §1

**Q.** How did the pIC50 (L1210 [1]) turn out when `COC(=O)c1ccc(OC)c(C/C=C(\C)CCC(=O)O)c1O` was run?
**A.** Its pIC50 is < 4.00.

**Q.** What about the IC50 (HT-29 [2]) of the same compound?
**A.** The IC50 was “Not Active”.

**Q.** `COc1c(C)cc(C(N)=O)c(O)c1C/C=C(\C)CCC(=O)O` was tested. Which pIC50 (L1210 [1]) did it give?
**A.** Its pIC50 is < 4.00.

**Q.** `COc1c(Cl)cc(C(N)=O)c(O)c1C/C=C(\C)CCC(=O)O` was tested. Which pIC50 (L1210 [1]) did it give?
**A.** Its pIC50 is < 4.00.

**Q.** How did the pIC50 (L1210 [1]) turn out when `COc1c(C)cc(C(C)=O)c(O)c1C/C=C(\C)CCC(=O)O` was run?
**A.** The pIC50 was < 4.00.

**Q.** With `COc1c(C)c2c(c(O)c1C/C=C(\C)CCC(=O)O)C(=O)OC2` [MYCOPHENOLIC ACID] as the compound, how does the pIC50 (L1210 [1]) read?
**A.** Its pIC50 is > 6.70.

**Q.** What about the pIC50 (HT-29 [3]) of the same compound?
**A.** The pIC50 was 6.40.

**Q.** `COc1ccc(C(C)=O)c(O)c1C/C=C(\C)CCC(=O)O` was tested. Which pIC50 (A549) did it give?
**A.** The pIC50 was < 4.49.

**Q.** And the pIC50 (L1210 [1])?
**A.** Its pIC50 is < 4.00.

**Q.** And the IC50 (HT-29 [2])?
**A.** Its IC50 is “Not Active”.

**Q.** What about the pIC50 (MCF7) of the same compound?
**A.** Its pIC50 is < 4.49.

**Q.** And the pIC50 (A121)?
**A.** The pIC50 was < 4.49.

**Q.** How did the pIC50 (L1210 [1]) turn out when `COC(=O)c1cc(C)c(OC)c(C/C=C(\C)CCC(=O)O)c1O` was run?
**A.** Its pIC50 is < 4.00.

**Q.** For `COc1c(Cl)cc(C(C)=O)c(O)c1C/C=C(\C)CCC(=O)O`, which inhibition at 100 µM (L1210 [4]) is on record?
**A.** The inhibition at 100 µM was 21%.

**Q.** With `COC(=O)c1cc(Cl)c(OC)c(C/C=C(\C)CCC(=O)O)c1O` as the compound, how does the pIC50 (L1210 [1]) read?
**A.** The pIC50 was 4.21.

**Q.** What does the source list for `COc1ccc(C(N)=O)c(O)c1C/C=C(\C)CCC(=O)O`?
**A.** pIC50 (L1210 [1]): < 4.00; IC50 (HT-29 [2]): Not Active
